High-throughput results (PubChem)
Rows were chosen to be rich in hits. Some 6.3% of all compounds tested hit in one or more screens of this group.
SF1 activator = SF-1 (human) activation; Q13285; CHO-K1 Gal4-SF-1 LBD luciferase reporter; % increase over DMSO SF-1-specific signal; activation, % at 10 µM; 1.9% of 65,000 active; AID 522;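 active = activation above the mean activation of all tested compounds plus 3 SD, cut at about 50% in these data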
Target sequence (Q13285 whole entry, looked up, the tested form may be a part): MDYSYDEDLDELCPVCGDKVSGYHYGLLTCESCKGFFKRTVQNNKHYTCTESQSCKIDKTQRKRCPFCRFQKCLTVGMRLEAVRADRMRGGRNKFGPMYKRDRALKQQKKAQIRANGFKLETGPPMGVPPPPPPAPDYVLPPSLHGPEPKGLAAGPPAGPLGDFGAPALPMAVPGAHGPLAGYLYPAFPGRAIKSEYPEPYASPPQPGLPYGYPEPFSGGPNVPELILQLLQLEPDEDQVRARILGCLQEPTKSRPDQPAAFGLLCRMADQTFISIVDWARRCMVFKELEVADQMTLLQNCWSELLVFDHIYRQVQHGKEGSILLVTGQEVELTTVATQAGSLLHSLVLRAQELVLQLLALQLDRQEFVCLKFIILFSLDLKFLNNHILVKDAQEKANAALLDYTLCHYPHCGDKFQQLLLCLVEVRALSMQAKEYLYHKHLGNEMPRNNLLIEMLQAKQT
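Assay system – CHO-K1 cells with Gal4–hSF-1 LBD chimera plus Gal4-driven luciferase · Quantity – 4,000 cells per well · Times – compound added 1 h post-seeding, 20 h exposure at 37 °C, 5% CO2 · Measured by – luciferase light emission · Benchmarks – DMSO and mock-transfected background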
MT1-MMP txn act = MT1-MMP promoter transcription activation; activation factor at 10 µM; HT1080 MT1-MMP promoter luciferase reporter, luminescence, overnight; active compounds read high; 0.16% of 86,000 active;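 active = activation factor of at least 2 for MT1-MMP transcription at 10 µM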
M1 ag = activates the M1 muscarinic receptor | B-score at 10 µM | 3% of 64,000 active | CHO-M1 cells, Fluo-4 calcium fluorescence, agonist mode; active compounds read high;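 active = fluorescence rise, raw or as B-score row- and column-corrected plate score, outside the 99.7% band of its plate's samples, either direction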
M1 antag = blocks the rat M1 muscarinic receptor response to acetylcholine; B-score at 10 µM; 3.4% of 64,000 active; P08482; CHO-M1 cells, Fluo-4 calcium, ACh EC80 antagonist mode; active compounds read low;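 active = calcium fluorescence response, raw or row-and-column corrected B-score, differing from the plate sample mean either way at a set confidence level, mostly lower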
RORa activator = RORA (human) activation; P35398; CHO-K1 Gal4-RORA LBD luciferase reporter, luminescence; percent increase over mock-subtracted basal signal; activation, % at 10 µM; 1.5% of 65,000 active;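 active = activation above the mean of all tested compounds plus 3 SD, cut at about 49% in these data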;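 note: 0% = DMSO-treated RORA cells and 100% = added signal equal to DMSO minus mock-transfected cells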
* marks the source's active call; other numbers are inactive results.

What do the screens show for `CC(=O)C(Sc1nn(C)c(=S)s1)C(=O)Nc1ccccc1` (configuration not stated)?
SF1 activator: 5; MT1-MMP txn act: 1.1; M1 ag: -2.9; M1 antag: 0.4; RORa activator: 5

What do the screens show for `O=C(C1CCN(S(=O)(=O)c2cccc3cccnc23)CC1)N1CCN(C2CCCC2)CC1`?
SF1 activator: -5; MT1-MMP txn act: 1.1; M1 ag: 0.19; M1 antag: -0.8; RORa activator: -7

Results for Cc1nc2c(sc3nc4c(cc32)COC(C)(C)C4)c(=O)n1CC(=O)NCc1ccco1 ?
SF1 activator: 134*; MT1-MMP txn act: 0.7; M1 ag: 0.69; M1 antag: 0.82; RORa activator: 101*

How did OC1(c2cccc(C(F)(F)F)c2)CCN(c2ccc(-c3ccccc3)nn2)CC1 do in these assays?
SF1 activator: 38; MT1-MMP txn act: 1.4; M1 ag: -0.11; M1 antag: -0.023; RORa activator: 66*

Results for COc1cc2c(cc1OC)CN(C(=O)COc1ccc(C)c(C)c1)CC2 ?
SF1 activator: -20; MT1-MMP txn act: 1.1; M1 ag: -1.2; M1 antag: -0.36; RORa activator: 23

How did c1ccc2c(c1)oc1c(Nc3ccc(CN4CCOCC4)cc3)ncnc12 do in these assays?
SF1 activator: 54*; MT1-MMP txn act: 1.1; M1 ag: -0.45; M1 antag: -0.66; RORa activator: 14

What do the screens show for `Cc1noc(C)c1C(=O)OCC(=O)c1cc(C)n(Cc2ccccc2Cl)c1C`?
SF1 activator: 29; MT1-MMP txn act: 1.4; M1 ag: 0.0051; M1 antag: 2.1; RORa activator: 49*

What do the screens show for `Clc1ccc2nc(CSc3nc4ccccc4o3)cn2c1`?
SF1 activator: 50*; MT1-MMP txn act: 1.6; M1 ag: 0.57; M1 antag: 0.84; RORa activator: 13

What do the screens show for `Cc1ccc(NC(=O)c2cc(C)on2)cc1`?
SF1 activator: 60*; MT1-MMP txn act: 1.1; M1 ag: -1; M1 antag: 0.2; RORa activator: 30

How did COC(=O)c1cc(Br)c(=O)n(-c2cccc(F)c2)c1 do in these assays?
MT1-MMP txn act: 1

Results for O=C(Nc1cccc(-c2nnc(-c3ccccc3)o2)c1)C1CCCCC1 ?
SF1 activator: 53*; MT1-MMP txn act: 1; M1 ag: -1.8; M1 antag: -0.014; RORa activator: 49*

What do the screens show for `Cc1ccc(-n2nnc3c(SCC(=O)N4CCN(c5ccccc5)CC4)ncnc32)cc1`?
SF1 activator: -3; MT1-MMP txn act: 1.1; M1 ag: -0.0017; M1 antag: -0.37; RORa activator: 3

What do the screens show for `COCCNC(=O)c1cc2sc3ccccc3c2s1`?
SF1 activator: 50*; MT1-MMP txn act: 1.6; M1 ag: -0.4; M1 antag: -0.76; RORa activator: 61*

How did CN1CCc2c(sc3c2C(=O)NC(c2cn(Cc4ccccc4)c4ccccc24)N3)C1 (configuration not stated) do in these assays?
SF1 activator: -2; MT1-MMP txn act: 1.3; M1 ag: -1; M1 antag: 0.0065; RORa activator: -20

How did O=c1[nH]c(=O)n(Cc2ccccc2)c2c1CCC2 do in these assays?
SF1 activator: -11; MT1-MMP txn act: 1.1; M1 ag: 0.02; M1 antag: -0.037; RORa activator: -8

How did CCCc1cc(C(=O)NCc2ccc(OC)cc2)no1 do in these assays?
SF1 activator: 29; MT1-MMP txn act: 1.3; M1 ag: -0.015; M1 antag: -0.047; RORa activator: 49*

How did c1csc(-c2csc3ncnc(NCCCN4CCOCC4)c23)c1 do in these assays?
SF1 activator: -7; MT1-MMP txn act: 0.9; M1 ag: 2*; M1 antag: 0.011; RORa activator: -22

Results for Cn1c(C(=O)NCCc2c[nH]c3ccccc23)cc2sccc21 ?
SF1 activator: 79*; MT1-MMP txn act: 1.6; M1 ag: 0.0055; M1 antag: -0.0007; RORa activator: 74*

How did CCSc1nnc(CNc2ccc(F)cc2)n1CC1CCCO1 (configuration not stated) do in these assays?
SF1 activator: -12; MT1-MMP txn act: 1.1; M1 ag: -0.013; M1 antag: 1; RORa activator: -1

How did O=C(Nc1nccs1)c1ccc(COc2ccc(F)cc2)o1 do in these assays?
SF1 activator: 64*; MT1-MMP txn act: 1; M1 ag: -0.0085; M1 antag: -1.5; RORa activator: 8

How did CC[N+](CC)(CC)C/C(N)=N/O do in these assays?
SF1 activator: -2; MT1-MMP txn act: 1.1; M1 ag: -0.92; M1 antag: 0.1; RORa activator: 2

Results for c1ccc(Cc2nnc3sc(-c4ccc5c(c4)OCCO5)nn23)cc1 ?
SF1 activator: 55*; MT1-MMP txn act: 1.4; M1 ag: -0.48; M1 antag: -0.43; RORa activator: 38

What do the screens show for `CCCCn1c(SCc2nnc(-c3ccccc3)o2)nc2c1c(=O)n(C)c(=O)n2C`?
SF1 activator: -6; MT1-MMP txn act: 1.2; M1 ag: 3*; M1 antag: -0.32; RORa activator: -6

What do the screens show for `O=C(NCc1ccccc1)c1ccc2nc(-c3ccco3)c(-c3ccco3)nc2c1`?
MT1-MMP txn act: 0.9

What do the screens show for `O=C(NCCc1ccccc1)c1cnc2sccn2c1=O`?
SF1 activator: 38; MT1-MMP txn act: 1.3; M1 ag: -2.7; M1 antag: -0.029; RORa activator: 84*

What do the screens show for `CCCOc1ccc(C(=O)Nc2ccc(N(C)C)cc2)cc1`?
SF1 activator: 30; MT1-MMP txn act: 1.1; M1 ag: -0.54; M1 antag: -0.0093; RORa activator: 56*

Results for CC(C)(O)P(C)(=O)c1ccccc1 (configuration not stated) ?
SF1 activator: -3; MT1-MMP txn act: 1.1; M1 ag: -0.17; M1 antag: -0.061; RORa activator: -5

How did CCn1cc(Cl)c(C(=O)Nc2nc3ccccc3n2CCN2CCCCC2)n1 do in these assays?
SF1 activator: -19; M1 ag: 0.82; M1 antag: -1.5; RORa activator: -11

How did CC1(C)CC(=O)C2=C(C1)OC1=C(C(=O)CC(C)(C)C1)C2c1ccc(O)cc1O do in these assays?
SF1 activator: -30; MT1-MMP txn act: 0.1; M1 ag: 158*; M1 antag: -0.025; RORa activator: 0

Results for O=C(NC1CCCCC1)c1ccc(S(=O)(=O)N2CCOCC2)cc1 ?
SF1 activator: -10; MT1-MMP txn act: 1; M1 ag: -0.43; M1 antag: -0.12; RORa activator: 14

How did CC(C)(C)n1ncc2c(=O)n(CC(=O)Nc3ccccc3)cnc21 do in these assays?
SF1 activator: 8; MT1-MMP txn act: 1.2; M1 ag: -0.33; M1 antag: 0.39; RORa activator: -3

Results for CCCCCCOc1ccc(OCC(O)CN2C(=O)NC(C)(C)C2=O)cc1 (configuration not stated) ?
SF1 activator: 36; MT1-MMP txn act: 1.4; M1 ag: 0.023; M1 antag: 0.047; RORa activator: 62*

Results for CCCCOc1ccccc1NC(=O)CSc1nnnn1C(C)(C)C ?
SF1 activator: 31; MT1-MMP txn act: 1.2; M1 ag: 1.4; M1 antag: -0.13; RORa activator: -2

Results for COc1ccc(NC(=O)C2CCCN(C)C2)cc1OCC(C)C (configuration not stated) ?
MT1-MMP txn act: 1.2

How did CCn1c(SCc2nnc(-c3ccccc3)o2)nnc1-c1ccc(S(=O)(=O)N2CCCC2)cc1 do in these assays?
SF1 activator: -5; MT1-MMP txn act: 1.2; M1 ag: 0.011; M1 antag: -0.39; RORa activator: -1

What do the screens show for `N#Cc1cc2c(nc1SCC(O)CS(=O)(=O)Cc1ccccc1)CCCC2` (configuration not stated)?
SF1 activator: -23; MT1-MMP txn act: 1.2; M1 ag: 1.6; M1 antag: 0.071; RORa activator: -11
